Converted amounts (≈) assume the structure as drawn. Each block holds one compound with its values, some of them ahead of it. The source made the active and inactive calls. The calls are words filed in the database; no cut-off is given here.
Assays:
Trypanosoma cruzi [1] = experiment: Antitrypanosomal activity against trypomastigotes of Trypanosoma cruzi Tulahuen infected immunosuppressed Swiss mouse assessed as level of parasite in blood at 20 mg/kg, po administered 8 day after post infection qd for 20 days measured after 3 cycles of immunosuppression; type: functional, organism-based; parameters: dose 20 mg/kg
Trypanosoma cruzi [2] = experiment: Antitrypanosomal activity against trypomastigotes of Trypanosoma cruzi Tulahuen infected immunosuppressed Swiss mouse assessed as level of parasite in blood at 100 mg/kg, po administered 8 day after post infection qd for 20 days measured after 3 cycles of immunosuppression; type: functional, organism-based; parameters: dose 100 mg/kg
Trypanosoma cruzi [3] = experiment: Antitrypanosomal activity against trypomastigotes of Trypanosoma cruzi Tulahuen infected in Swiss mouse model of chagas disease assessed as increase in host survival at 100 mg/kg, po administered 8 day after post infection qd for 20 days; type: functional, organism-based; parameters: dose 100 mg/kg
Trypanosoma cruzi [4] = experiment: Antitrypanosomal activity against trypomastigotes of Trypanosoma cruzi Tulahuen infected in Swiss mouse model of chagas disease assessed as decrease in parasite level in blood at 100 mg/kg, po administered 8 day after post infection qd for 20 days; type: functional; parameters: scale not given: the % may be the effect or the level left
[5] = Kinetic solubility of the compound at pH 6.5 by nephelometric analysis; type: physicochemical; details: buffer, read-out: Kinetic_solubility
Trypanosoma cruzi [6] = experiment: Antitrypanosomal activity against trypomastigotes of Trypanosoma cruzi Tulahuen infected in Swiss mouse model of chagas disease assessed as decrease in parasite level in blood at 50 mg/kg, po administered 8 day after post infection qd for 10 days measured on day 21; type: functional, organism-based; parameters: dose 50 mg/kg
Trypanosoma cruzi [7] = experiment: Antitrypanosomal activity against trypomastigotes of Trypanosoma cruzi Tulahuen expressing the beta- galactosidase gene infected rat L6 cells after 96 hrs; type: functional, organism-based; details: L6, 96 h
Method in brief: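 Tulahuén trypomastigotes expressing β-galactosidase, maintained by serial passage in L6 cells. L6 cells seeded and left 24 h at 37 °C, 5% CO2, then infected at MOI 3 for 48 h. Compound exposure 96 h, benznidazole control. CPRG with 0.3% Nonidet P-40 added, absorbance at 530 nm after 4−6 h. IC50 taken from % inhibition curve; mean of at least two assays.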

Trypanosoma cruzi [8] = experiment: Antitrypanosomal activity against trypomastigotes of Trypanosoma cruzi Tulahuen infected immunosuppressed Swiss mouse assessed as level of parasite in blood at 50 mg/kg, po administered after 2 cycles of immunosuppression qd for 10 days; type: functional, organism-based; parameters: dose 50 mg/kg
CYP3A4/5 = CYP3A4/5 (Homo sapiens, UniProt P08684+P20815); experiment: Inhibition of CYP3A4/5 in human liver microsomes; type: ADME, Microsome
Trypanosoma cruzi [9] = experiment: Antitrypanosomal activity against trypomastigotes of Trypanosoma cruzi Tulahuen infected in Swiss mouse model of chagas disease assessed as decrease in parasite level in blood at 20 mg/kg, po administered 8 day after post infection qd for 20 days; type: functional; parameters: scale not given: the % may be the effect or the level left
Method in brief: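 Female outbred Swiss mice, about 8 weeks old, infected ip with Tulahuén parasites; five mice per group. Daily dosing starts day 8 post-infection. Oral doses given by gavage in HPMC vehicle (0.5% HPMC, 0.4% Tween 80, 0.5% benzyl alcohol); ip doses in PBS with 0.4% Tween 80 and 10% PEG400. Tail-prick blood taken days 8, 9, 12, 14, 16, 19 and 27 post-infection, red cells lysed, and live trypomastigotes counted by hemocytometer. % efficacy = (vehicle mean − treated mean)/vehicle mean × 100. Survival recorded as surviving/infected-and-treated.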

Trypanosoma cruzi [10] = experiment: Antitrypanosomal activity against trypomastigotes of Trypanosoma cruzi Tulahuen infected in Swiss mouse model of chagas disease assessed as level of parasite in blood at 20 mg/kg, po qd for 20 days measured after 30 day; type: functional, organism-based; parameters: dose 20 mg/kg
Method in brief: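 Female Swiss mice infected ip with Tulahuén parasites; oral gavage dosing in HPMC vehicle, daily from day 8 post-infection. Dosing is followed by 10 days without compound. If blood is then parasite-free, mice receive cyclophosphamide ip 50 mg/kg/day, up to three cycles (4 days on, 3 rest). Parasitemia counted in tail-prick blood by hemocytometer.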

[11] = Oral bioavailability in Sprague-Dawley rat at 17.6 mg/kg; type: ADME, organism-based; details: in vivo
Method in brief: (§1)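 Overnight-fasted male Sprague–Dawley rats (272–320 g), n = 2 per route. IV dose given as a 10 min jugular infusion in aqueous solution; oral dose by gavage as aqueous suspension. Arterial blood taken via carotid cannula up to 24 h. Plasma measured by LC-MS after acetonitrile precipitation. Noncompartmental analysis. Blood clearance = plasma clearance divided by in vitro blood/plasma ratio. Bioavailability from mean dose-normalised AUC0–inf, oral versus IV.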

[12] = Blood Clearance in Sprague-Dawley rat at 5.2 mg/kg, iv; type: ADME, organism-based; parameters: dose 5.2 mg/kg, route intravenous; details: whole blood; method in brief: as §1
Trypanosoma cruzi [13] = experiment: Antitrypanosomal activity against trypomastigotes of Trypanosoma cruzi Tulahuen infected in Swiss mouse model of chagas disease assessed as decrease in parasite level in blood at 50 mg/kg, po administered 8 day after post infection qd for 10 days; type: functional, organism-based; parameters: dose 50 mg/kg
[14] = Elimination half life in Sprague-Dawley rat at 5.2 mg/kg, iv; type: ADME, organism-based; parameters: dose 5.2 mg/kg, route intravenous; details: in vivo, read-out: beta t1/2 (converted); method in brief: as §1
[15] = Apparent volume of distribution at steady state in Sprague-Dawley rat at 5.2 mg/kg, iv; type: ADME, organism-based; parameters: dose 5.2 mg/kg, route intravenous; details: in vivo, read-out: Vdss(app); method in brief: as §1
[16] = Plasma concentration in Swiss mouse at 100 mg/kg, po after 1 hr; type: ADME, organism-based; parameters: dose 100 mg/kg, route oral
Method in brief: (§2)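 Nonfasted male Swiss Outbred mice weighing 23.8−39.9 g, with food and water freely available, dosed by oral gavage as an aqueous solution or suspension. Plasma proteins precipitated with acetonitrile and compound quantified by LC-MS against standards made in blank mouse plasma. Lower limit of quantitation 0.001−0.015 μM.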

[17] = Plasma concentration in Swiss mouse at 100 mg/kg, po after 8 hrs; type: ADME, organism-based; parameters: dose 100 mg/kg, route oral; method in brief: as §2
[18] = Elimination half life in Sprague-Dawley rat at 4.8 mg/kg, iv; type: ADME, organism-based; parameters: dose 4.8 mg/kg, route intravenous; details: in vivo, read-out: beta t1/2 (converted); method in brief: as §1
[19] = Apparent volume of distribution at steady state in Sprague-Dawley rat at 4.8 mg/kg, iv; type: ADME, organism-based; parameters: dose 4.8 mg/kg, route intravenous; details: in vivo, read-out: Vdss(app); method in brief: as §1
[20] = Oral bioavailability in Sprague-Dawley rat at 15.7 mg/kg; type: ADME, organism-based; details: in vivo; method in brief: as §1
[21] = Blood Clearance in Sprague-Dawley rat at 4.8 mg/kg, iv; type: ADME, organism-based; parameters: dose 4.8 mg/kg, route intravenous; details: whole blood; method in brief: as §1

SMILES: O=C(Cn1ccnc1[N+](=O)[O-])NCc1ccccc1 [BENZNIDAZOLE]
- Activity (Trypanosoma cruzi [1]): Active
- Activity (Trypanosoma cruzi [2]): Active
- Activity (Trypanosoma cruzi [3]): Active
- Activity (Trypanosoma cruzi [4]): >99%

SMILES: N#Cc1ccc(C(O)(c2ccc(C(F)(F)F)cc2)c2cccnc2)cc1 (racemic)
- solubility kinetic [5]: 6.3 µg/mL (≈ 17.8 µM)
- Activity (Trypanosoma cruzi [6]): Active
- IC50 (Trypanosoma cruzi [7]): 12 nM
- Activity (Trypanosoma cruzi [1]): Active
- Activity (Trypanosoma cruzi [8]): inactive
- IC50 (CYP3A4/5): 7600 nM
- Activity (Trypanosoma cruzi [9]): >99%
- Activity (Trypanosoma cruzi [10]): Active
- bioavailability [11]: 68.1%
- clearance [12]: 24.4 mL/min/kg
- Activity (Trypanosoma cruzi [2]): Active
- Activity (Trypanosoma cruzi [13]): Active
- half-life [14]: 5.1 h
- Vd [15]: 5.7 L/kg

SMILES: CC(C)Oc1ccc(C(O)(c2ccc(Cl)cc2)c2cccnc2)cc1 (racemic)
- solubility kinetic [5]: 1.6 µg/mL (≈ 4.52 µM)
- IC50 (Trypanosoma cruzi [7]): 2 nM
- concentration at 1 h [16]: 9.6 µM
- IC50 (CYP3A4/5): 1900 nM
- concentration at 8 h [17]: 0.6 µM

- solubility kinetic [5]: 12.5 µg/mL (≈ 33.4 µM)
- IC50 (Trypanosoma cruzi [7]): 8 nM
- half-life [18]: 11.3 h
- IC50 (CYP3A4/5): 4400 nM
- Vd [19]: 9.1 L/kg
- bioavailability [20]: 7.4%
- clearance [21]: 73.9 mL/min/kg
SMILES: CC(C)Oc1ncc(C(O)(c2cccnc2)c2ccc(Cl)cc2F)cn1 (racemic)

Reference: ChEMBL document CHEMBL2057177, “Analogues of fenarimol are potent inhibitors of Trypanosoma cruzi and are efficacious in a murine model of Chagas disease” (J Med Chem, 2012)
